Experimental data taken from ChEMBL document CHEMBL1914430, “Synthesis of some new 1,3,5-trisubstituted pyrazolines bearing benzene sulfonamide as anticancer and anti-inflammatory agents” (Bioorg Med Chem Lett, 2011).

Columns and labels:
Type in all cases: functional
HL-60(TB) = test: Anticancer activity against human HL-60(TB) cells after 48 hrs; conditions: HL-60, 48 h
How it was run: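 NCI 60-cell-line panel protocol: cells exposed to compound for 48 h. Initial one-dose screen at 10⁻⁵ M. GI50 = concentration giving 50% decrease in net cell growth. TGI = concentration giving total growth inhibition. LC50 = concentration giving net 50% loss of initial cells at the end of incubation. A value not reached or exceeded is reported as greater or less than the highest or lowest concentration tested.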

RPMI-8226 = test: Anticancer activity against human RPMI8226 cells after 48 hrs; conditions: RPMI-8226, 48 h
How it was run: (§1)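 NCI 60-line panel protocol with a 48 h incubation. Per line: GI50 = concentration giving 50% decrease in net cell growth; TGI = total growth inhibition; LC50 = net 50% loss of initial cells. When the level was not reached or was exceeded, the value is given as greater or less than the highest or lowest concentration tested.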

SR = test: Anticancer activity against human SR cells after 48 hrs; how it was run: as §1
HOP-62 = test: Anticancer activity against human HOP62 cells after 48 hrs; conditions: HOP-62, 48 h
How it was run: (§2)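 NCI Drug Evaluation Branch 60-cell-line screen across leukemia, melanoma, lung, colon, CNS, ovarian, renal, prostate and breast panels. The incubation period is 48 h. Parameters are derived from dose–response data: GI50 is the concentration giving 50% decrease in net growth, TGI is total growth inhibition, and LC50 is net 50% loss of initial cells. Values beyond the tested range are reported as greater or less than the maximum or minimum concentration.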

HOP-92 = test: Anticancer activity against human HOP92 cells after 48 hrs; conditions: HOP-92, 48 h; how it was run: as §2
NCI-H322M = test: Anticancer activity against human NCI-H322M cells after 48 hrs; how it was run: as §1
NCI-H522 = test: Anticancer activity against human NCI-H522 cells after 48 hrs; conditions: NCI-H522, 48 h; how it was run: as §1
HCT-116 = test: Anticancer activity against human HCT116 cells after 48 hrs; conditions: HCT-116, 48 h; how it was run: as §2
HT-29 = test: Anticancer activity against human HT-29 cells after 48 hrs; conditions: HT-29, 48 h; how it was run: as §2
SF-295 = test: Anticancer activity against human SF295 cells after 48 hrs; conditions: SF-295, 48 h; how it was run: as §1
SNB-19 = test: Anticancer activity against human SNB19 cells after 48 hrs; conditions: SNB-19, 48 h; how it was run: as §1
U-251 = test: Anticancer activity against human U251 cells after 48 hrs; conditions: U-251, 48 h
How it was run: (§3)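 NCI ~60 human tumour cell line panel with a 48 h incubation. GI50 is the concentration giving a 50% fall in net growth, TGI gives total growth inhibition, and LC50 gives a net 50% loss of initial cells. An effect not reached or exceeded is reported as greater or less than the highest or lowest concentration tested.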

LOX IMVI = test: Anticancer activity against human LOXIMVI cells after 48 hrs; how it was run: as §2
Malme-3M = test: Anticancer activity against human MALME-3M cells after 48 hrs; how it was run: as §2
M14 = test: Anticancer activity against human M14 cells after 48 hrs; conditions: M14, 48 h; how it was run: as §2
SK-MEL-5 = test: Anticancer activity against human SK-MEL-5 cells after 48 hrs; conditions: SK-MEL-5, 48 h; how it was run: as §1
UACC-257 = test: Anticancer activity against human UACC257 cells after 48 hrs; conditions: UACC-257, 48 h; how it was run: as §3
OVCAR-5 = test: Anticancer activity against human OVCAR5 cells after 48 hrs; conditions: OVCAR-5, 48 h; how it was run: as §1
OVCAR-8 = test: Anticancer activity against human OVCAR8 cells after 48 hrs; conditions: OVCAR-8, 48 h; how it was run: as §1
ACHN = test: Anticancer activity against human ACHN cells after 48 hrs; how it was run: as §2
CAKI-1 = test: Anticancer activity against human Caki1 cells after 48 hrs; conditions: CAKI-1, 48 h; how it was run: as §2
SN12C = test: Anticancer activity against human SN12C cells after 48 hrs; how it was run: as §1
TK-10 = test: Anticancer activity against human TK10 cells after 48 hrs; conditions: TK-10, 48 h; how it was run: as §3
UO-31 = test: Anticancer activity against human UO31 cells after 48 hrs; conditions: UO-31, 48 h; how it was run: as §3
PC-3 = test: Anticancer activity against human PC3 cells after 48 hrs; conditions: PC-3, 48 h; how it was run: as §1
DU-145 = test: Anticancer activity against human DU145 cells after 48 hrs; conditions: DU-145, 48 h; how it was run: as §2
MDA-MB-231 = test: Anticancer activity against human MDA-MB-231 cells after 48 hrs; conditions: MDA-MB-231, 48 h; how it was run: as §2
[1] = Anticancer activity against human Hs 578T cells after 48 hrs; how it was run: as §2
BT-549 = test: Anticancer activity against human BT549 cells after 48 hrs; conditions: BT-549, 48 h; how it was run: as §2
MDA-MB-468 = test: Anticancer activity against human MDA-MB-468 cells after 48 hrs; conditions: MDA-MB-468, 48 h; how it was run: as §2
[2] = read-out: LC50 (the source's name)

## Cc1cc(O)c(C2=NN(c3ccc(S(N)(=O)=O)cc3)C(c3ccccc3Cl)C2)cc1Cl (stereo not drawn)
HL-60(TB)
  GI50: 3.44 µM
  LC50: > 100 µM
  TGI: 100 µM
RPMI-8226
  GI50: 2.97 µM
  LC50 (concentration for net 50% loss of initial cells): > 100 µM
  TGI: 8.35 µM
SR
  GI50: 2.97 µM
  LC50 (concentration killing 50% of initial cells): > 100 µM
HOP-62
  GI50: 2.03 µM
  LC50 (concentration for 50% net loss of initial cells): 8.53 µM
  TGI: 4.16 µM
HOP-92
  GI50: 1.94 µM
  TGI: 6.32 µM
HOP-92; [2]
  CC50: 3.12 µM
NCI-H322M
  GI50: 2.19 µM
  LC50 (net 50% loss of initial cells): 22 µM
  TGI: 5.06 µM
NCI-H522
  GI50: 1.89 µM
  LC50 (concentration killing 50% of initial cells): 8.33 µM
  TGI: 3.97 µM
HCT-116
  GI50: 1.76 µM
  TGI: 3.15 µM
HCT-116; [2]
  CC50: 5.61 µM
HT-29
  GI50: 1.92 µM
  TGI: 3.63 µM
HT-29; [2]
  CC50: 6.83 µM
SF-295
  GI50: 1.59 µM
  LC50 (concentration giving net 50% loss of initial cells): 6.34 µM
  TGI: 3.18 µM
SNB-19
  GI50: 3.54 µM
  TGI: 16.3 µM
SNB-19; [2]
  CC50: 92.3 µM
U-251
  GI50: 2.25 µM
  TGI: 5.02 µM
U-251; [2]
  CC50: 36.9 µM
LOX IMVI
  GI50: 1.78 µM
  TGI: 3.21 µM
LOX IMVI; [2]
  CC50: 5.8 µM
Malme-3M
  GI50: 2.62 µM
  TGI: 6.46 µM
Malme-3M; [2]
  CC50: > 100 µM
M14
  GI50: 1.85 µM
  TGI: 3.43 µM
M14; [2]
  CC50: 6.39 µM
SK-MEL-5
  GI50: 3.85 µM
  LC50: 36 µM
  TGI: 12.3 µM
UACC-257
  GI50: 11.8 µM
  LC50: > 100 µM
  TGI: 79.6 µM
OVCAR-5
  GI50: 1.74 µM
  LC50: 6.23 µM
  TGI: 3.3 µM
OVCAR-8
  GI50: 2.94 µM
  TGI: 11.2 µM
OVCAR-8; [2]
  CC50: > 100 µM
ACHN
  GI50: 3.34 µM
  TGI: 11 µM
ACHN; [2]
  CC50: 34.3 µM
CAKI-1
  GI50: 1.78 µM
  LC50 (concentration giving 50% net loss of initial cells): 8.95 µM
  TGI: 3.99 µM
SN12C
  GI50: 2.55 µM
  LC50: 29.4 µM
  TGI: 6.32 µM
TK-10
  GI50: 2.64 µM
  LC50: 33.9 µM
  TGI: 5.86 µM
UO-31
  GI50: 2.66 µM
  TGI: 16.2 µM
UO-31; [2]
  CC50: 48 µM
PC-3
  GI50: 1.58 µM
  TGI: 3.32 µM
PC-3; [2]
  CC50: 6.98 µM
DU-145
  GI50: 2.01 µM
  LC50 (concentration causing net 50% loss of initial cells): 7.35 µM
  TGI: 3.85 µM
MDA-MB-231
  GI50: 2.14 µM
  TGI: 4.52 µM
MDA-MB-231; [2]
  CC50: 9.52 µM
[1]
  GI50: 3.28 µM
[1]; [2]
  CC50: > 100 µM
BT-549
  GI50: 2.16 µM
  TGI: 4.74 µM
BT-549; [2]
  CC50: 18.3 µM
MDA-MB-468
  GI50: 2.22 µM
  TGI: 4.74 µM
MDA-MB-468; [2]
  CC50: > 100 µM
